Measurements as given in ChEMBL document CHEMBL3351932, “Discovery of BI 207524, an indole diamide NS5B thumb pocket 1 inhibitor with improved potency for the potential treatment of chronic hepatitis C virus infection” (J Med Chem, 2014).

Legend:
[1] = Inhibition of HCV full-length NS5B polymerase; design: species or system Hepacivirus hominis
Summary of the method: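 Polymerase inhibition with full-length NS5B enzyme in a biochemical assay; IC50 averaged from duplicate measurements, at least two determinations.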

[2] = Inhibition of Hepatitis C virus genotype 1b Con1 NS5B RNA dependent RNA polymerase activity using Bright-Glo luciferase substrate by cell-based 1b luciferase reporter assay; design: species or system Hepatitis C virus (isolate Con1)
Summary of the method: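 Cell-based genotype 1b luciferase reporter replicon assay; EC50 determined in duplicate, values averaged over at least two determinations.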

[3] = Half life in human liver microsomes; assay type: ADME
[4] = Permeability across apical to basolateral side in human Caco2 cells; assay type: ADME, cell-based; details: Caco-2, read-out: permeability
[5] = Plasma concentration in rat at 4 mg/kg, po cassette dosing after 1 hr; assay type: ADME, organism-based; design: dose 4 mg/kg, route oral
Summary of the method: (§1)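 Cassette screen: mixture of 4 compounds, each at 4 mg/kg, dosed orally to 2 rats; plasma sampled at 1 h and 2 h, solid-phase extracted and quantified by HPLC-UV or LC/MS against calibration standards in blank plasma (LOQ 7 ng/mL).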

[6] = Plasma concentration in rat at 4 mg/kg, po cassette dosing after 2 hrs; assay type: ADME, organism-based; design: dose 4 mg/kg, route oral; summary of the method: as §1
[7] = Cmax in rat at 10 mg/kg, po; assay type: ADME, organism-based; design: dose 10 mg/kg, route oral; details: in vivo
Summary of the method: (§2)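 Single-compound oral PK after overnight fast; 10 mg/kg given as suspension in 0.5% methylcellulose and 0.3% Tween-80, with or without 1% NMP as added solubilizer; N=3 per dose and route. Plasma kept on ice, centrifuged at 4°C, stored near -20°C, extracted by solid phase, quantified by HPLC-UV or LC/MS against blank-plasma standards (LOQ 7 ng/mL); non-compartmental analysis.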

[8] = AUC in rat at 10 mg/kg, po; assay type: ADME, organism-based; design: dose 10 mg/kg, route oral; details: plasma; summary of the method: as §2
[9] = Mean residence time in rat at 10 mg/kg, po; assay type: ADME, organism-based; design: dose 10 mg/kg, route oral; details: in vivo; summary of the method: as §2
[10] = Volume of distribution at steady state in rat at 2 mg/kg, iv; assay type: ADME, organism-based; design: dose 2 mg/kg, route intravenous; details: in vivo, read-out: Vdss
Summary of the method: (§3)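 Fasted animals dosed IV by bolus at 2 mg/kg in 70% PEG-400:30% water; N=3 per dose and route. Plasma separated at 4°C, stored near -20°C, solid-phase extracted, assayed by HPLC-UV or LC/MS with blank-plasma calibration (r2 > 0.99, LOQ 7 ng/mL); parameters from non-compartmental analysis.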

[11] = Clearance in rat at 2 mg/kg, iv; assay type: ADME, organism-based; design: dose 2 mg/kg, route intravenous; details: in vivo; summary of the method: as §3
[12] = Half life in rat at 2 mg/kg, iv; assay type: ADME, organism-based; design: dose 2 mg/kg, route intravenous; details: in vivo; summary of the method: as §3
[13] = Oral bioavailability in rat at 10 mg/kg; assay type: ADME, organism-based; details: in vivo; summary of the method: as §2
[14] = Half life in rat liver microsomes; assay type: ADME

Row | SMILES | IC50 [1] [nM] | EC50 [2] [nM] | half-life [3] [h] | Papp A→B [4] [×10⁻⁶ cm/s] | concentration at 1 h [5] [nM] | concentration at 2 h [6] [nM] | also measured
1 | Cn1c(-c2ccccn2)c(C2CCCC2)c2ccc(C(=O)NC3(C(=O)Nc4c(F)cc(/C=C/C(=O)O)cc4F)CCC3)cc21 | 1320 | > 2800 |  |  |  |  | 
2 | CC(C)COc1cc(NC(=O)C2(NC(=O)c3ccc4c(C5CCCC5)c(-c5ccccn5)n(C)c4c3)CCC2)ccc1/C=C/C(=O)O | 420 | 55 | > 5 |  |  |  | 
3 | Cn1c(-c2ccccn2)c(C2CCCC2)c2ccc(C(=O)NC3(C(=O)Nc4ccc(/C=C/C(=O)O)cc4Cl)CCC3)cc21 | 300 |  |  |  |  |  | 
4 | Cc1cc(/C=C/C(=O)O)ccc1NC(=O)C1(NC(=O)c2ccc3c(C4CCCC4)c(-c4ccccn4)n(C)c3c2)CCC1 | 370 | 1030 |  |  |  |  | 
5 | Cn1c(-c2ccccn2)c(C2CCCC2)c2ccc(C(=O)NC3(C(=O)Nc4ccc(/C=C/C(=O)O)c(OC5CCC5)c4)CCC3)cc21 | 280 | 65 | 0.833 |  |  |  | 
6 | CCOc1cc(NC(=O)C2(NC(=O)c3ccc4c(C5CCCC5)c(-c5cccc(N)n5)n(C)c4c3)CCC2)ccc1/C=C/C(=O)O | 330 | 10 | 1.3 | 9.4 | 100 | 100 | 
7 | CCOc1cc(NC(=O)C2(NC(=O)c3ccc4c(C5CCCC5)c(-c5ccc(F)cn5)n(C)c4c3)CCC2)ccc1/C=C/C(=O)O | 110 | 16 | 1.2 | 17 | 1300 | 800 | Cmax [7]: 2200 nM; AUC [8]: 6.1 µM·h; MRT [9]: 3 h; Vd [10]: 0.42 L/kg; clearance [11]: 6.2 mL/min/kg; half-life [12]: 1.5 h; bioavailability [13]: 17%
8 | CC(C)Oc1cc(NC(=O)C2(NC(=O)c3ccc4c(C5CCCC5)c(-c5ccccn5)n(C)c4c3)CCC2)ccc1/C=C/C(=O)O | 110 | 36 | 1.9 | 19 | 1300 | 800 | 
9 | Cn1c(-c2ccccn2)c(C2CCCC2)c2ccc(C(=O)NC3(C(=O)Nc4ccc(/C=C/C(=O)O)c(F)c4)CCC3)cc21 | 61 | 130 |  |  |  |  | 
10 | Cn1c(-c2ccccn2)c(C2CCCC2)c2ccc(C(=O)NC3(C(=O)Nc4ccc(/C=C/C(=O)O)cc4C(F)(F)F)CCC3)cc21 | 2250 | > 2500 |  |  |  |  | 
11 | Cc1cc(NC(=O)C2(NC(=O)c3ccc4c(C5CCCC5)c(-c5ccccn5)n(C)c4c3)CCC2)ccc1/C=C/C(=O)O | 69 | 79 |  |  |  |  | 
12 | CCOc1cc(NC(=O)C2(NC(=O)c3ccc4c(C5CCCC5)c(-c5ccc(Cl)cn5)n(C)c4c3)CCC2)ccc1/C=C/C(=O)O | 330 | 26 | 1.35 | 18 | 500 | 300 | half-life [14]: 1.73 h
13 | CCOc1cc(NC(=O)C2(NC(=O)c3ccc4c(C5CCCC5)c(-c5cnccn5)n(C)c4c3)CCC2)ccc1/C=C/C(=O)O | 48 | 21 | 0.767 |  |  |  | 
14 | CCOc1cc(NC(=O)C2(NC(=O)c3ccc4c(C5CCCC5)c(-c5ccccc5)n(C)c4c3)CCC2)ccc1/C=C/C(=O)O | 410 | 21 |  |  |  |  | 
15 | COc1cc(NC(=O)C2(NC(=O)c3ccc4c(C5CCCC5)c(-c5ccccn5)n(C)c4c3)CCC2)cc(OC)c1/C=C/C(=O)O | 340 | 8 |  | 17.6 | 400 |  | half-life [14]: 0.7 h
16 | CCOc1cc(NC(=O)C2(NC(=O)c3ccc4c(C5CCCC5)c(-c5ncc(Cl)cn5)n(C)c4c3)CC2)ccc1/C=C/C(=O)O | 380 | 34 | 3.25 |  |  |  | 

Row | SMILES | IC50 [1] [nM] | EC50 [2] [nM] | half-life [3] [h] | Papp A→B [4] [×10⁻⁶ cm/s] | concentration at 1 h [5] [nM] | concentration at 2 h [6] [nM] | also measured
17 | CCCOc1cc(NC(=O)C2(NC(=O)c3ccc4c(C5CCCC5)c(-c5ccccn5)n(C)c4c3)CCC2)ccc1/C=C/C(=O)O | 130 | 36 | 2.07 | 19 | 400 | 200 | 
18 | CCOc1cc(NC(=O)C(C)(C)NC(=O)c2ccc3c(C4CCCC4)c(-c4ncc(Cl)cn4)n(C)c3c2)ccc1/C=C/C(=O)O | 27 | 8 |  | 24 | 500 | 100 | 
19 | COc1cc(NC(=O)C2(NC(=O)c3ccc4c(C5CCCC5)c(-c5ccccn5)n(C)c4c3)CCC2)ccc1/C=C/C(=O)O | 47 | 32 | 1.37 |  | 1100 | 500 | 
20 | Cn1c(-c2ccccn2)c(C2CCCC2)c2ccc(C(=O)NC3(C(=O)Nc4ccc(/C=C/C(=O)O)c(Cl)c4)CCC3)cc21 | 100 | 110 |  |  |  |  | 
21 | Cn1c(-c2ccccn2)c(C2CCCC2)c2ccc(C(=O)NC3(C(=O)Nc4ccc(/C=C/C(=O)O)c(O)c4)CCC3)cc21 | 44 | 170 |  |  |  |  | 
22 | Cn1c(-c2ccccn2)c(C2CCCC2)c2ccc(C(=O)NC3(C(=O)Nc4ccc(/C=C/C(=O)O)c(C(F)(F)F)c4)CCC3)cc21 | 180 | 230 |  |  |  |  | 
23 | CCOc1cc(NC(=O)C2(NC(=O)c3ccc4c(C5CCCC5)c(-c5nccs5)n(C)c4c3)CCC2)ccc1/C=C/C(=O)O | 150 | 12 | 0.6 |  |  |  | 
24 | CCOc1cc(NC(=O)C2(NC(=O)c3ccc4c(C5CCCC5)c(-c5cnn(C)c5)n(C)c4c3)CCC2)ccc1/C=C/C(=O)O | 190 | 12 | 0.733 |  | 400 | 100 | 
25 | Cn1c(-c2ccccn2)c(C2CCCC2)c2ccc(C(=O)NC3(C(=O)Nc4ccc(/C=C/C(=O)O)c(OCC5CC5)c4)CCC3)cc21 | 250 | 46 | 3.85 |  |  |  | 
26 | CCOc1cc(NC(=O)C2(NC(=O)c3ccc4c(C5CCCC5)c(-c5ncc(Br)cn5)n(C)c4c3)CCC2)ccc1/C=C/C(=O)O | 460 | 19 | 2.57 | 13 | 1800 | 2100 | half-life [14]: 1.73 h
27 | COCCOc1cc(NC(=O)C2(NC(=O)c3ccc4c(C5CCCC5)c(-c5ccccn5)n(C)c4c3)CCC2)ccc1/C=C/C(=O)O | 56 | 27 | 1.45 |  |  |  | 
28 | CCOc1cc(NC(=O)C2(NC(=O)c3ccc4c(C5CCCC5)c(-c5ccccn5)n(C)c4c3)CCC2)ccc1/C=C/C(=O)O | 48 | 24 | 1.07 | 19 | 900 | 400 | 
29 | COCCOc1cc(NC(=O)C(C)(C)NC(=O)c2ccc3c(C4CCCC4)c(-c4ncc(Cl)cn4)n(C)c3c2)ccc1/C=C/C(=O)O | 200 | 10 | 2.15 | 12 | 200 |  | 
30 | Cn1c(-c2ccccn2)c(C2CCCC2)c2ccc(C(=O)NC3(C(=O)Nc4ccc(/C=C/C(=O)O)cc4O)CCC3)cc21 | 440 | 250 |  |  |  |  | 
31 | Cn1c(-c2ccccn2)c(C2CCCC2)c2ccc(C(=O)NC3(C(=O)Nc4ccc(/C=C/C(=O)O)cc4F)CCC3)cc21 | 230 | 560 |  |  |  |  | 
